# Screens from PubChem BioAssay.
# Bfl-1 A1 inh: inhibitors of the anti-apoptotic protein A1, read as caspase activation | MEF A1-2A-BIM cells, Caspase-Glo 3/7 luminescence, 3 h; percent of clofoctol response, vehicle zero | caspase activation, % (test concentration not listed) | 0.066% of 330,000 active | AID 2462;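 active means over half of replicate activation scores above 10%, or exactly half above 10 with the replicate mean above 10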
# KLF5 inh: kruppel-like factor 5 inhibition; DLD-1 KLF5 promoter-luciferase reporter, luminescence; inhibition, % at 5 µM; 0.23% of 290,000 active; AID 1700;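 active means inhibition above a per-plate limit of that plate's mean compound inhibition plus 3 SD, cut at about 60% in these data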;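 further: 0% = DMSO wells and 100% = LY294002 at 200 µM; higher means less KLF5 promoter-driven luciferase light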
# Beta cell apopt: beta cell apoptosis inhibition | INS-1E cytokine-induced death, ATP luminescence, 48 h; percent of positive-control rescue, neutral wells zero | protection from apoptosis, % (no concentration beside the values) | 0.8% of 300,000 active | AID 435005;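 active means Every replicate reaches about 75%, or at least half do and their mean reaches it too, limit read from the data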;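 further: 0% = cytokine-treated negative control wells and 100% = positive control rescue; higher means more ATP so stronger rescue from cytokine killing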
# T cruzi repl: T. cruzi replication inhibition; T. cruzi beta-gal in NIH3T3, luminescence, 90 h; 1.4% of 300,000 active; inhibition, % (concentration not given with the values);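 active means mean inhibition across valid replicates above about 55%, limit read from the data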;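 further: signal also drops with host cell toxicity which is not excluded here; 0% = plate median of DMSO wells and 100% = zero luminescence signal; higher percent means less beta-gal luminescence so fewer parasites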
#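 Material: NIH/3T3 host cells with β-galactosidase reporter T. cruzi; Input: 5,000 host fibroblasts per well; Medium: DMEM, 2% fetal bovine serum; Compound: 50 nL DMSO compound solution per well; Schedule: 3 h host attachment, then at least 90 h co-culture; Detection: luminescent β-galactosidase signal after 60 min lysis.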
# HIF activator: HIF pathway transcriptional activation. U2OS HRE-luciferase reporter, luminescence; normalized: DMSO 0%, desferrioxamine 100%. activation, % at 7.5 µM (by protocol). 0.32% of 300,000 active;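 active means mean activation of at least 10% of the iron chelator positive control signal, with at least half of replicates also reaching 10%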
# * marks the source's active call; other numbers are inactive results; ? = inconclusive; · = no result given. A selection: hits, their analogues and other compounds. The true share with any hit is near 2.3%.
SMILES,Bfl-1 A1 inh,KLF5 inh,Beta cell apopt,T cruzi repl,HIF activator
O=C(CC1CC2CCC1C2)Nc1nc(-c2ccccn2)cs1 (stereo unspecified),0,-34,14,62*,4
COc1cccc(CN(C)C(=O)Cc2ccc(OC)c(S(=O)(=O)N3CCOCC3)c2)c1,0,·,0,-15,0
CN(C)CCOc1ccc(-c2c(-c3ccccc3)sc3ccccc23)cc1,0,·,83*,·,·
O=C(CCC(=O)Nc1ccc(F)cc1)N/N=C/c1ccccc1O,0,0,-2,-16,4
Cc1cc(C)c(OCC(=O)Nc2nc(-c3ccccn3)cs2)c(C)c1,0,-14,1,70*,-1
COc1ccc(NC(=O)CSc2n[nH]c(=O)n2C2CC2)cc1OC,1,·,-1,·,·
C=CC[n+]1c(/C=C2\C=Cc3cc(C)ccc3N2CC)ccc2ccccc21,0,7,109*,66*,0
COc1ccc(-n2nc([N+](=O)[O-])c(=NCCC3=CCCCC3)n2O)cc1,0,-41,-3,91*,2
Cc1ccc(S(=O)(=O)NCCn2cnc([N+](=O)[O-])n2)cc1,0,2,4,60*,-1
COc1ccc2nc(C3CCCCC3)c3c(c2c1)CCC3,0,·,4,8,0
COc1c(C)cc(Br)cc1C(=O)NC(=S)NCc1ccco1,1,-15,2,0,0
N#C/C(=C/c1ccc(N2CCCCC2)cc1)c1cccc(F)c1,0,-29,2,15,4
CCn1c(=O)c2cc(C(=O)NCCN(C)C)sc2c2ccccc21,-1,-17,6,22,0
O=C1OC[C@H]2CCCN2C(=O)[C@@H](CC(=O)N(CCO)Cc2ccccc2)C/C=C\CC[C@H]1Cc1ccc(F)cc1,0,·,-4,·,·
CCCN1CCN(S(=O)(=O)c2ccc3c(c2)NC(=O)C(C)C(=O)N3)CC1 (stereo unspecified),1,-11,9,-3,0
CN1c2ccccc2N(C)C1(C)c1cccc2ccccc12,0,-18,12,58*,0
Cc1cc(C)nc(NCCCc2ccccc2)n1,-1,-21,-1,-3,0
Cc1cccc(-c2nsc(SCC(=O)c3ccc(Cl)cc3)n2)c1,-1,3,-6,13,228*
O=C(Nc1nc2c(F)cc(F)cc2s1)C1CC1,?,-48,2,58*,3
CCC(C)NCCOCCOc1ccc(Br)cc1 (stereo unspecified),1,23,·,66*,0
CCOc1ccccc1/C=N/Nc1ccnc(=O)[nH]1,0,-14,21,-9,-39
CC1(C)CC(=O)C2=C(C1)NC(Nc1nc3ccccc3o1)=NC2c1ccccn1 (stereo unspecified),1,-1,-2,12,0
COc1nc(OC)nc(Oc2ccc(Cl)cc2[N+](=O)[O-])n1,1,-29,-11,-9,0
Cc1cc(NC(=O)c2cccc([N+](=O)[O-])c2)no1,0,-7,-3,-2,0
Cc1ccc(-c2cc(C(F)F)n3ncc(C(=O)N4CCN5CCCC5C4)c3n2)cc1 (stereo unspecified),1,-34,7,3,0
SMILES,Bfl-1 A1 inh,KLF5 inh,Beta cell apopt,T cruzi repl,HIF activator
O=C(/C=C/c1cn(-c2ccccc2)nc1-c1ccccc1)Nc1ccc(C(=O)O)cc1,0,-34,0,4,16*
CCN(CC(=O)Nc1ccc(NC(C)=O)cc1)C(=O)CC1OC(=O)c2ccccc21 (stereo unspecified),0,·,0,-14,1
O=C(CCC(=O)N1CCCC1)N1CCCC1,0,-20,-3,-5,0
O=C(NCCCn1ccnc1)C(=O)NCC(c1cccnc1)N1CCN(c2ccc(F)cc2)CC1 (stereo unspecified),0,5,6,40,0
CCCn1c(SCC(=O)N2CCc3ccccc3C2)nc2c1c(=O)n(C)c(=O)n2C,0,-10,-1,6,735*
C[C@H](CO)N1C[C@H](C)[C@@H](CN(C)C(=O)Nc2ccc3c(c2)OCO3)Oc2ccc(NC(=O)NC3CCCCC3)cc2C1=O,0,·,-5,·,·
O=[N+]([O-])c1ccc(N2CCN(S(=O)(=O)c3ccc(Cl)cc3)CC2)cc1NCc1cccnc1,1,2,-7,60*,0
Oc1c(C=C2N=c3ccccc3=N2)sc(=S)n1-c1ccccc1,0,-13,-1,-3,22*
COc1ccc(C2CC(c3cccs3)=NN2C(=O)CSC2=NN3CCCC(=O)N=C3S2)cc1 (stereo unspecified),0,-27,3,10,0
Cc1ccc(CCNC(=O)CN2C(=O)COc3ccc(S(=O)(=O)N4CCOCC4)cc32)cc1,-1,-13,-1,49,-1
CCc1ccccc1NC(=O)NC1CC2CCC(C1)N2Cc1cccs1 (stereo unspecified),2,15,·,-9,0
CC1=NNC(=O)/C1=C\c1cn(-c2ccccc2)nc1-c1cccs1,16*,-27,99*,-9,0
O=C(O)c1ccc(/C=C2\SC(=S)N(Nc3ccccc3)C2=O)cc1,-6,-39,91*,-12,0
CCCCCCNCC(=O)N1CCC(Cc2ccccc2)CC1,0,-28,7,34,0
CCN(CC)CCN(C(=O)C1=COCCO1)c1nc2ccc(C)cc2s1,1,-28,-5,59*,4
O=C(CSc1n[nH]c(=O)n1C1CC1)c1c[nH]c2ccccc12,1,·,6,·,·
CN1CCN(S(=O)(=O)c2ccc3c(c2)OCCO3)CC1,0,-13,-1,0,0
CC(C)(C)OC(=O)NCCCCCc1cn([C@@H](CO)C(=O)NCCCCCCCCCCC(=O)N2CCN(C(=O)OC(C)(C)C)CC2)nn1,0,·,109*,·,·
CCCc1ccc(-c2cc(C(=O)N/N=C/c3ccc([N+](=O)[O-])o3)c3ccccc3n2)cc1,-1,-104,12,61*,0
COc1ccc(-c2cc(C(F)(F)F)nc(NCc3cccs3)n2)cc1,0,-18,3,55*,0
O=C(Nc1nc2cc3c(cc2s1)OCO3)C1CC1,-2,-45,19,56*,-4
CCOC(=O)N1CCN(S(=O)(=O)c2ccc(C(=O)Nc3nnc(CC)o3)cc2)CC1,0,-2,2,-10,1
COc1ccc(-c2csc(N(CCCN(C)C)C(=O)c3cccs3)n2)cc1,0,-32,-29,66*,0
Cc1ccc(NC(=O)CNC(=O)c2ccco2)c(Cl)c1,0,-41,-8,-9,-1
CC(=O)NNC(=O)c1[nH]c2ccc(Cl)cc2c1-c1ccccc1,0,-8,5,-5,0
COc1ccc(S(=O)(=O)N2CCCCC2)cc1NC(=O)c1ccc([N+](=O)[O-])o1,0,-25,9,55*,2
